In ChEMBL document CHEMBL1153326, “Benzo(h)quinoline derivatives as G-quadruplex binding agents” (Bioorg Med Chem Lett, 2009):

Columns and labels:
Assay type in all cases: nucleic-acid assay
Nucleic Acid [1] = assay: Binding affinity to human telomeric DNA G-quadruplex assessed as melting temperature at 0.5 uM by fluorescein-rhodamine based FRET assay
Procedure, shortened: (§1)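 Human telomeric-repeat G-quadruplex oligo carrying a 5'/3' fluorescein–rhodamine FRET pair. Compound at 0.5 µM with the oligo at half that concentration, in 10 mM cacodylate, 100 mM NaCl, pH 7.4. Heated from 20 to 80 °C at 1 °C/min with a 2 min equilibration at each step. Emission read at 518 nm; Tm taken from the melting curve, ΔTm against no compound.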

Nucleic Acid [2] = assay: Binding affinity to human telomeric DNA G-quadruplex assessed as change in melting temperature at 0.5 uM by fluorescein-rhodamine based FRET assay; procedure, shortened: as §1
Nucleic Acid [3] = assay: Displacement of thiazole orange from synthetic oligo 17bp DNA duplex by fluorescence displacement assay
Procedure, shortened: (§2)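 Compound titrated into 0.25 µM oligonucleotide (22G quadruplex or 17 bp duplex) with thiazole orange in 10 mM cacodylate, pH 7.4, plus 100 mM KCl. Full fluorescence spectrum recorded after each addition and peak area plotted against compound concentration. Concentration cutting the area by 50% taken as IC50; binding constant calculated from a simple competitive binding model.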

Nucleic Acid [4] = assay: Binding affinity to human telomeric DNA assessed as equilibrium binding constant by SPR
Procedure, shortened: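 SPR steady-state analysis against human telomeric quadruplex and duplex DNA, with multiple injections over a range of drug concentrations. Binding constants derived from the relative instrument response.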

Nucleic Acid [5] = assay: Selectivity for synthetic oligo 22G DNA G-quadruplex over synthetic oligo 17bp DNA duplex
Procedure, shortened: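 Ratio of the thiazole-orange displacement binding constant for the 22G quadruplex to that for the 17 bp duplex. Both constants come from titrating compound into 0.25 µM oligo with dye in 10 mM cacodylate, pH 7.4, 100 mM KCl, taking the 50% loss of peak area as IC50, and applying a competitive binding model.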

Nucleic Acid [6] = assay: Displacement of thiazole orange from synthetic oligo 22G DNA G-quadruplex by fluorescence displacement assay; procedure, shortened: as §2
Nucleic Acid [7] = assay: Binding affinity to DNA G-quadruplex

Row | Tm (Nucleic Acid [1]) [°C] | ΔTm (Nucleic Acid [2]) [°C] | K (Nucleic Acid [3]) [×10⁵ /M] | K (Nucleic Acid [4]) [×10⁵ /M] | Ratio (Nucleic Acid [5]) | K (Nucleic Acid [6]) [×10⁵ /M] | Kapp (Nucleic Acid [7]) [×10⁴ /M] | Compound
1 | 52.6 | 1.35 | 0.41 |  | 0.55 | 0.23 |  | O=C(NCCN1CCCC1)c1cc(=O)c2ccc3ccccc3c2[nH]1
2 | 56 | 4.36 | 0.21 | 0.4 | 2.5 | 0.53 |  | O=C(NCCN1CCCC1)c1c[nH]c2c(ccc3ccccc32)c1=O
3 | 52.2 | 1 | 1.1 |  | 0.05 | 0.05 |  | O=C(NCCN1CCCCC1)c1cc(=O)c2ccc3ccccc3c2[nH]1
4 | 52.5 | 1.27 | 2.5 |  | 0.21 | 0.53 |  | O=C(NCCN1CCNCC1)c1cc(=O)c2ccc3ccccc3c2[nH]1
5 | 52.4 | 1.19 | 0.75 |  | 0.4 | 0.3 |  | O=C(NCCN1CCNCC1)c1c[nH]c2c(ccc3ccccc32)c1=O

Second part, the molecule before the results:

Row | Compound | Tm (Nucleic Acid [1]) [°C] | ΔTm (Nucleic Acid [2]) [°C] | K (Nucleic Acid [3]) [×10⁵ /M] | K (Nucleic Acid [4]) [×10⁵ /M] | Ratio (Nucleic Acid [5]) | K (Nucleic Acid [6]) [×10⁵ /M] | Kapp (Nucleic Acid [7]) [×10⁴ /M]
6 | CN(C)c1ccc(NC(=O)c2cc(=O)c3ccc4ccccc4c3[nH]2)cc1 | 51.6 | 0.41 | 0.53 | 0.3 | 7.4 | 3.9 | 
7 | CN(C)CCCNC(=O)c1cc2[nH]c3c(cnc4ccc([N+](=O)[O-])cc43)c(=O)c2n1C |  |  |  |  |  |  | 2.7
8 | CN(C)c1ccc(NC(=O)c2c[nH]c3c(ccc4ccccc43)c2=O)cc1 | 51.4 | 0.19 | 0.74 |  | 0.71 | 0.53 | 
9 | O=C(Nc1ccncc1)c1c[nH]c2c(ccc3ccccc32)c1=O | 56.5 | 5.29 | 2.5 |  | 0.51 | 1.4 | 
10 | O=C(NCCN1CCCCC1)c1c[nH]c2c(ccc3ccccc32)c1=O | 56.4 | 5.17 | 0.24 |  | 10.4 | 2.5 | 
11 | CN1CCN(CCNC(=O)c2c[nH]c3c(ccc4ccccc43)c2=O)CC1 | 54.9 | 3.69 | 0.5 | 0.5 | 0.37 | 0.19 | 
12 | O=C(Nc1ccncc1)c1cc(=O)c2ccc3ccccc3c2[nH]1 | 51.9 | 0.69 | 0.5 |  | 0.84 | 0.42 | 
13 | O=C(Nc1ccccc1)c1c[nH]c2c(ccc3ccccc32)c1=O | 52.3 | 1.05 | 6 |  | 0.22 | 1.4 | 
